Most compounds without a hit are left out; they make up all but 2.8% or so of the library.
MC4R antagonist = antagonists of human melanocortin 4 receptor (MC4R); P32245; MC4R-expressing cells, MTII-stimulated cAMP, LANCE TR-FRET; inhibition, % at 6.5 µM; 0.48% of 360,000 active;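 active = inhibition above its plate's cutoff, the mean of tested wells on that plate plus 3 SD, cut at about 29% in these data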;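 also: 0% = Melanotan II alone and 100% = Melanotan II plus saturating MCL0020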
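Material: human MC4R-expressing U2OS cells. Probe or stimulus: Melanotan II challenge. Dosing: 6.5 µM single dose. Times: 30-min compound, 1-h challenge, 1-h detection, room temperature. Technique: TR-FRET with Eu-cAMP and labeled anti-cAMP, 671 nm. Replication: singlicate.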
HTR2A ag = mouse HTR2A agonism via beta-arrestin recruitment. P35363. CHO-K1 mHTR2A beta-arrestin complementation, luminescence; percent of 30 µM serotonin response. activation, % at 7.6 µM. 0.66% of 360,000 active. AID 624169;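 active = activation above a run cutoff, the mean activation of all tested compounds plus 3 SD, cut at about 14% in these data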;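 also: 0% = plate median of compound wells and 100% = 30 µM serotonin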
Target sequence (P35363 whole entry, looked up): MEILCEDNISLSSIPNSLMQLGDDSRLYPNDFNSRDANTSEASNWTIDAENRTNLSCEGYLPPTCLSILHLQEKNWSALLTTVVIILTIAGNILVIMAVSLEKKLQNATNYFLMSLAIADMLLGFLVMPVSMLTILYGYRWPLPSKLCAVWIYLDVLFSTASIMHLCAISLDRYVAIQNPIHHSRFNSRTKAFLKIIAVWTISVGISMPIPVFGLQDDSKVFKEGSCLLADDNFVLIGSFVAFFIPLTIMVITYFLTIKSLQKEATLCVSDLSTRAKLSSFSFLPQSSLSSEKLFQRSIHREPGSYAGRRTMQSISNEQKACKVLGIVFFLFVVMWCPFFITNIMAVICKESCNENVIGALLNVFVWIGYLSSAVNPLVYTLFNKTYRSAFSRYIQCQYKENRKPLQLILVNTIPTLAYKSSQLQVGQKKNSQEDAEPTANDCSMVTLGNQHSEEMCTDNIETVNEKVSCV
EBI2 antag = EBI2 (human) antagonism. P32249. inhibition, % at 5 µM. EBI2 beta-arrestin recruitment, luminescence, 7a,25-OHC stimulated. 0.81% of 360,000 active; in the data active = inhibition above about 38%;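 also: enzyme fragment complementation signal reports receptor beta-arrestin coupling in cells; 0% = agonist plus DMSO wells and 100% = wells without agonist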
MC4R ag barr = human MC4R agonism via beta-arrestin. 0.98% of 360,000 active. P32245. AID 540308. U2OS MC4R beta-arrestin complementation, luminescence; percent of melanotan II response, DMSO zero. activation, % at 8.9 µM;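 active = activation above a per-plate cutoff, the mean activation of sample wells on that plate plus 3 SD, cut at about 8% in these data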
EBI2 antag conf = EBI2 (human) antagonism, single concentration confirmation. shares compounds with EBI2 antag. EBI2 beta-arrestin luminescence, 7a,25-OHC antagonism. inhibition, % at 5 µM. 29% of 2,400 active;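 active = inhibition of at least 50%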
EBI2 ag = counter-screen for EBI2 antagonists: EBI2 agonist activity | shares compounds with EBI2 antag | EBI2-expressing cells, agonist mode, luminescence, 60 min; 0% vehicle, 100% 7α,25-dihydroxycholesterol control | activation, % at 5 µM | 2,400 tested, under 10 active | AID 652000;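 active = activation of at least 50%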
bGal counter = inhibits E. coli beta-galactosidase, counter-screen for EBI2 antagonists | shares compounds with EBI2 antag | purified beta-galactosidase, luminescent Galacton Star, 15 min | inhibition, % at 5 µM | 1% of 2,400 active;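 active = replicate-average signal at least 3 plate SD below neutral wells, shown as high inhibition, flagging enzyme-inhibiting false positives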;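 also: 0% = DMSO wells with enzyme and 100% = wells lacking enzyme; higher means stronger loss of beta-gal luminescence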
* = called active by the depositor.

Screening O=C(/C=C/c1ccccc1)c1ccc(NC2=NCCCS2)cc1 returned MC4R antagonist -8, HTR2A ag -7, EBI2 antag 2 and MC4R ag barr -4.
`CC(=O)Nc1c(C(=O)O)ccc(C)c1OCc1ccccc1` gave MC4R antagonist 4, HTR2A ag -4, EBI2 antag 13 and MC4R ag barr 1.
For COc1ccccc1N1CCN(C(=O)/C=C/c2ccc3c(c2)OCO3)CC1 the results were MC4R antagonist 9, HTR2A ag -3, EBI2 antag 78*, MC4R ag barr -2, EBI2 antag conf 56*, EBI2 ag -1 and bGal counter -9.
`CCN1C(=O)/C(=C\N2CCN(C)CC2)SC1=S` gave MC4R antagonist -7, HTR2A ag 0, EBI2 antag -16 and MC4R ag barr 0.
For O=C1N=C(N2CCCC2)S/C1=C\c1ccccc1 the results were MC4R antagonist 0, HTR2A ag -1, EBI2 antag 0 and MC4R ag barr -1.
`Cc1ccc(CNc2ncnc3ccc(-c4ccoc4C)cc23)o1` gave MC4R antagonist -6, HTR2A ag -7, EBI2 antag 32 and MC4R ag barr -1.
CN1C(=O)C2(Oc3ccccc3C3CC(c4ccccc4)=NN32)c2ccccc21 (configuration not stated) was read as MC4R antagonist -2, HTR2A ag -2, EBI2 antag -18 and MC4R ag barr 2.
For CCCCC(=O)NNC(=O)c1c(O)c2ccccc2[nH]c1=O the results were MC4R antagonist -1, HTR2A ag -3, EBI2 antag -7 and MC4R ag barr -3.
For O=C(NCc1cccc(CNC(=O)c2ccco2)c1)c1ccco1 the results were MC4R antagonist 2, HTR2A ag 3, EBI2 antag -7 and MC4R ag barr -2.
For O=C(NC12CC3CC(CC(C3)C1)C2)C1CC(=O)N(c2ccc(Br)cc2)C1 (configuration not stated) the results were MC4R antagonist 6, HTR2A ag 0, EBI2 antag 51*, MC4R ag barr 2, EBI2 antag conf 33, EBI2 ag 1 and bGal counter 4.
Screening O=C(NC1CCCCCC1)c1ccc(=O)n(Cc2ccccc2)n1 returned MC4R antagonist 15, HTR2A ag -2, EBI2 antag 46*, MC4R ag barr -2, EBI2 antag conf 35, EBI2 ag 0 and bGal counter 7.
COc1ccc(CCN2C(=O)CCC2(C)c2nnnn2-c2c(C)cccc2C)cc1OC (configuration not stated) was read as HTR2A ag 5 and EBI2 antag 2.
For CCCc1nnc(NC(=O)CCC(=O)N2CCC(C)CC2)s1 the results were MC4R antagonist 22, HTR2A ag 2, EBI2 antag 4 and MC4R ag barr -1.
For Cc1cccc(OCC(=O)N2CCC(c3ccccc3)C2)c1 (configuration not stated) the results were MC4R antagonist -2, HTR2A ag -8, EBI2 antag 46*, MC4R ag barr -1, EBI2 antag conf 44, EBI2 ag 1 and bGal counter 3.
`COc1ccc(/C=N/NC(=O)c2ccco2)cc1Cn1nc(C)cc1C` gave MC4R antagonist 12, HTR2A ag 9, EBI2 antag -3 and MC4R ag barr -2.
`COc1cc2ccccc2cc1C(=O)Nc1ccc(Cc2ccncc2)cc1` gave MC4R antagonist -1, HTR2A ag -3, EBI2 antag 48*, MC4R ag barr -3, EBI2 antag conf 39, EBI2 ag 1 and bGal counter 1.
`Cc1cccc(N2C(=O)/C(=C\c3ccc(OC(F)F)cc3)c3ccccc3C2=O)c1` gave MC4R antagonist -3, HTR2A ag 6, EBI2 antag 61*, MC4R ag barr 1, EBI2 antag conf 49, EBI2 ag 0 and bGal counter 4.
`C/C(=N\Nc1ncnc2sc(C)c(C)c12)c1ccccn1` gave MC4R antagonist -1, HTR2A ag -1, EBI2 antag 55*, MC4R ag barr 0, EBI2 antag conf 53*, EBI2 ag -2 and bGal counter -5.
Cc1ccc(NC(=S)Nc2ccc3cn[nH]c3c2)cc1C was read as MC4R antagonist 5, HTR2A ag 3, EBI2 antag -13 and MC4R ag barr -2.
O=C(/C=C/c1ccc(F)cc1)NCCC1=CCCCC1 was read as MC4R antagonist -3, HTR2A ag -2, EBI2 antag 55*, MC4R ag barr 0, EBI2 antag conf 45, EBI2 ag 2 and bGal counter 2.
Screening NS(=O)(=O)c1cccc(Nc2nc3ccccc3nc2NS(=O)(=O)c2ccc(Cl)cc2)c1 returned MC4R antagonist 14, HTR2A ag 7, EBI2 antag 63*, MC4R ag barr 3, EBI2 antag conf 53*, EBI2 ag -1 and bGal counter 6.
`CCOC(=O)c1ccccc1NC(=O)CN1CCC(n2nnc3cc(C(F)(F)F)ccc32)CC1` gave MC4R antagonist 10, HTR2A ag 1, EBI2 antag 23 and MC4R ag barr -1.
Screening COc1ccc(N2CCN(C(=O)c3cc(=O)c4cc(Cl)ccc4o3)CC2)cc1 returned MC4R antagonist 24, HTR2A ag 2, EBI2 antag 96*, MC4R ag barr 1, EBI2 antag conf 93*, EBI2 ag -1 and bGal counter -21.
For COc1ccccc1N1CCN(C(=O)/C=C/c2ccccc2)CC1 the results were MC4R antagonist 1, HTR2A ag -2, EBI2 antag 84*, MC4R ag barr -2, EBI2 antag conf 59*, EBI2 ag -1 and bGal counter -12.
`Cn1c2ccccc2c2cnn(CC(=O)Nc3ccccc3Br)c(=O)c21` gave MC4R antagonist -5, HTR2A ag -3, EBI2 antag -18 and MC4R ag barr 3.
Screening COc1ccccc1N1CCN(C(=O)c2cc(-c3ccc(Cl)cc3)on2)CC1 returned MC4R antagonist -1, HTR2A ag 1, EBI2 antag 58*, MC4R ag barr 4, EBI2 antag conf 41, EBI2 ag 0 and bGal counter 4.
For CC(=O)NCCNc1nc2cc(-c3cccc(C(F)(F)F)c3)sc2c(=O)n1C the results were MC4R antagonist 1, HTR2A ag -4, EBI2 antag 11 and MC4R ag barr 0.
